Source: ChEMBL document CHEMBL4024779, “Novel Terminal Bipheny-Based Diapophytoene Desaturases (CrtN) Inhibitors as Anti-MRSA/VISR/LRSA Agents with Reduced hERG Activity” (J Med Chem, 2018)
Activity calls are given as the source filed them. The rule behind the calls is not given here.

Experiments:
Staphylococcus aureus [1] = test: In vivo anti-virulence activity against Staphylococcus aureus Newman infected in BALB/c mouse model assessed as reduction in bacterial load in kidney at 0.2 mg bid for 3.5 days administered orally 6 hrs post infection by serial dilution method relative to control; format: functional; design: scale not given: the % may be the effect or the level left
Summary of the method: (§1)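 Mice got 3.1 × 10^7 CFU S. aureus Newman by retro-orbital injection. Oral compound was given b.i.d. for 3.5 d, starting 6 h after infection. […] Log10 CFU was counted per kidney and per heart.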

[2] = Inhibition of CrtN in methicillin-resistant Staphylococcus aureus NF65Y assessed as reduction in staphyloxanthin levels after 48 hrs by spectrophotometric method-based pigment inhibition assay
Staphylococcus aureus [3] = test: In vivo anti-virulence activity against Staphylococcus aureus Newman infected in BALB/c mouse model assessed as reduction in bacterial load in heart at 0.1 mg bid for 3.5 days administered orally 6 hrs post infection by serial dilution method relative to vancomycin; format: functional; design: scale not given: the % may be the effect or the level left; summary of the method: as §1
Staphylococcus aureus [4] = test: In vivo anti-virulence activity against Staphylococcus aureus Mu50 infected in BALB/c mouse model assessed as reduction in bacterial load in kidney at 0.2 mg bid for 3.5 days administered orally 6 hrs post infection by serial dilution method relative to control; format: functional, organism-based
Summary of the method: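 Mice were infected by retro-orbital injection with Mu50 (4.6 × 10^9 CFU) or NRS271 (3.5 × 10^8 CFU). Oral compound was given b.i.d. for 3.5 d, starting 6 h after infection. Log10 CFU was counted per kidney and per heart.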

Staphylococcus aureus [5] = test: In vivo anti-virulence activity against Staphylococcus aureus Newman infected in BALB/c mouse model assessed as reduction in bacterial load in heart at 0.4 mg bid for 3.5 days administered orally 6 hrs post infection by serial dilution method relative to control; format: functional, organism-based; summary of the method: as §1
Cytochrome P450 3A4 = Cytochrome P450 3A4 (Homo sapiens, UniProt P08684); test: Inhibition of CYP3A4 in human liver microsomes using midazolam as substrate upto 10 uM after 5 mins in presence of NADPH by LC-MS/MS analysis; format: ADME
Chain of Cytochrome P450 3A4 (P08684 whole entry): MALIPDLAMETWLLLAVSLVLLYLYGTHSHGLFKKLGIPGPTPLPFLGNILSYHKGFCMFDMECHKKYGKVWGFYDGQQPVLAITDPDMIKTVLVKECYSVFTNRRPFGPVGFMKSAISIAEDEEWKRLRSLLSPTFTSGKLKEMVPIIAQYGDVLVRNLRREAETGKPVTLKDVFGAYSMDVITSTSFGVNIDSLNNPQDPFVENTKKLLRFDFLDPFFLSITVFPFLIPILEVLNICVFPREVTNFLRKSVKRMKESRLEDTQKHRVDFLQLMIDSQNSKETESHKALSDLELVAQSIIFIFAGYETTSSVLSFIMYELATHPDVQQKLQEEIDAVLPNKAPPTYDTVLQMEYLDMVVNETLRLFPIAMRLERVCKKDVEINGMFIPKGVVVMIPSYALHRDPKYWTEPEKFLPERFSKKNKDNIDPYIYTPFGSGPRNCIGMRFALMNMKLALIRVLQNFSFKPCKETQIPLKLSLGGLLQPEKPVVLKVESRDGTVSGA

[6] = AUC (0 to 24 hrs) in mouse at 2 mg/kg, iv administered as single dose by LC-MS/MS analysis; format: ADME, organism-based; design: dose 2 mg/kg, time < 24 hr, route intravenous; conditions: in vivo
[7] = biological target: T1, 4,4'-diapophytoene desaturase (4,4'-diaponeurosporene-forming) (Staphylococcus aureus (strain USA300)) (UniProt Q2FDU6); conditions: Staphylococcus aureus LAC, 1 uM
T1 sequence (whole entry): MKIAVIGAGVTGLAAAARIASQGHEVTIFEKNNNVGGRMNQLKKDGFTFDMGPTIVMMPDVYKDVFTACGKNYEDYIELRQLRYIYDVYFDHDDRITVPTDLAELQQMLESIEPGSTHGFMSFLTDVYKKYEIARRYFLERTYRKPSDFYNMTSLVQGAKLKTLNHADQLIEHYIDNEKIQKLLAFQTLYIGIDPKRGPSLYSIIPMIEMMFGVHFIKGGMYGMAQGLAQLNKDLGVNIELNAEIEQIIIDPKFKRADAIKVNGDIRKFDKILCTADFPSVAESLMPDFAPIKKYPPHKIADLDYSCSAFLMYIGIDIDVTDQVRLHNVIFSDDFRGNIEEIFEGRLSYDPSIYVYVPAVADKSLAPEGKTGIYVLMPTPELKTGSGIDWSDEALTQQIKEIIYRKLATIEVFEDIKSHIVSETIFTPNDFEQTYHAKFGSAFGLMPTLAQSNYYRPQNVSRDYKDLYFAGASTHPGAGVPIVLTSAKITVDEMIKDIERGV

[8] = AUC (0 to infinity) in mouse at 2 mg/kg, iv administered as single dose by LC-MS/MS analysis; format: ADME, organism-based; design: dose 2 mg/kg, time infinity, route intravenous; conditions: in vivo
[9] = Cmax in mouse at 2 mg/kg, iv administered as single dose by LC-MS/MS analysis; format: ADME, organism-based; design: dose 2 mg/kg, route intravenous; conditions: in vivo
[10] = Half life in mouse at 2 mg/kg, iv administered as single dose by LC-MS/MS analysis; format: ADME, organism-based; conditions: in vivo
Staphylococcus aureus [11] = test: In vivo anti-virulence activity against methicillin-resistant Staphylococcus aureus XN108 infected in BALB/c mouse model assessed as reduction in bacterial load in heart at 0.1 mg bid for 3.5 days administered intraperitoneally 6 hrs post infection by serial dilution method relative to vancomycin; format: functional, organism-based
Summary of the method: (§2)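 Mice infected retro-orbitally with S. aureus NF65Y (3.5 × 10^8 CFU) or XN108 (2.1 × 10^8 CFU). Test compound given i.p. b.i.d. starting 6 h post-infection. […] Log10 CFU per kidney and heart counted. Two-tailed Mann−Whitney test.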

Staphylococcus aureus [12] = test: In vivo anti-virulence activity against Staphylococcus aureus Newman infected in BALB/c mouse model assessed as reduction in bacterial load in kidney at 0.1 mg bid for 3.5 days administered orally 6 hrs post infection by serial dilution method relative to control; format: functional; design: scale not given: the % may be the effect or the level left; summary of the method: as §1
Staphylococcus aureus [13] = test: In vivo anti-virulence activity against Staphylococcus aureus Newman in mouse lethal infection model assessed as host survival rate at 0.1 mg bid for 3.5 days administered intraperitoneally 6 hrs post infection and measured on day 4; format: functional
Summary of the method: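 In a lethal sepsis model, mice (n=15) were challenged with 2 × 10^8 CFU S. aureus Newman. Animal survival was recorded daily through day 8.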

[14] = Inhibition of CrtN in methicillin-resistant Staphylococcus aureus NRS100 assessed as reduction in staphyloxanthin levels after 48 hrs by spectrophotometric method-based pigment inhibition assay
[15] = Cmax in Sprague-Dawley rat at 5 mg/kg, iv administered as single dose by LC-MS/MS analysis; format: ADME, organism-based; design: dose 5 mg/kg, route intravenous; conditions: in vivo
Rattus norvegicus [16] = test: Toxicity in Sprague-Dawley rat at 60 to 1000 mg/kg, po administered as single dose assessed as abnormal behavior measured during 2 weeks post administration; format: organism-based; conditions: in vivo, 336 h
Summary of the method: (§3)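 Rats, 30 in total, randomised into three groups. Each received a single oral dose of 60, 250 or 1000 mg/kg on day 1. Poisoning symptoms, mortality, behaviour, water and food consumption and body weight monitored immediately and over 2 weeks.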

Rattus norvegicus [17] = test: Toxicity in Sprague-Dawley rat at 60 to 1000 mg/kg, po administered as single dose assessed as poisoning symptoms measured during 2 weeks post administration; format: organism-based; conditions: in vivo, 336 h; summary of the method: as §3
[18] = AUC (0 to 24 hrs) in Sprague-Dawley rat at 5 mg/kg, iv administered as single dose by LC-MS/MS analysis; format: ADME, organism-based; design: dose 5 mg/kg, time < 24 hr, route intravenous; conditions: in vivo
[19] = Clearance in mouse at 2 mg/kg, iv administered as single dose by LC-MS/MS analysis; format: ADME, organism-based; conditions: in vivo
Staphylococcus aureus [20] = test: In vivo anti-virulence activity against Staphylococcus aureus Newman infected in BALB/c mouse model assessed as reduction in bacterial load in heart at 0.1 mg bid for 3.5 days administered orally 6 hrs post infection by serial dilution method relative to control; format: functional, organism-based; summary of the method: as §1
Staphylococcus aureus [21] = test: In vivo anti-virulence activity against methicillin-resistant Staphylococcus aureus NF65Y infected in BALB/c mouse model assessed as reduction in bacterial load in heart at 0.1 mg bid for 3.5 days administered intraperitoneally 6 hrs post infection by serial dilution method relative to linezolid; format: functional, organism-based; summary of the method: as §2
[22] = biological target: T2, 4,4'-diapophytoene desaturase (4,4'-diaponeurosporene-forming) (Staphylococcus aureus (strain Mu50 / ATCC 700699)) (UniProt Q99R76); conditions: Staphylococcus aureus subsp. aureus Mu50; 1 uM
T2 sequence (whole entry): T1 sequence (whole entry)

[23] = AUC (0 to infinity) in Sprague-Dawley rat at 10 mg/kg, ip administered as single dose by LC-MS/MS analysis; format: ADME, organism-based; design: dose 10 mg/kg, time infinity, route intraperitoneal; conditions: in vivo

In the case of CN(C/C=C/c1ccc(-c2ccccc2)cc1)Cc1coc2ccccc12.Cl, the Activity (Staphylococcus aureus [1]) is reported as 90%, the IC50 [2] is reported as 1 nM and the Activity (Staphylococcus aureus [3]) is reported as >55.3%. For the same molecule, the Activity (Staphylococcus aureus [4]) was “Active”, the Activity (Staphylococcus aureus [5]) was “inactive” and the IC50 (Cytochrome P450 3A4) was > 10 µM. For the same molecule, the AUC(0-t) at 24 h [6] was 1070 ng·h/mL, the Survival [7] was 2.3% and the AUC(0-inf) [8] was 1090 ng·h/mL. For the same molecule, the Cmax [9] was 2230 ng/mL, the half-life [10] was 123 min and the Activity (Staphylococcus aureus [11]) was “Active”. The Activity (Staphylococcus aureus [12]) was 90%, the Survival (Staphylococcus aureus [13]) was 80% and the IC50 [14] was 1.2 nM. The Cmax [15] was 4610 ng/mL, the Activity (Rattus norvegicus [16]) was “Non-Toxic” and the Activity (Rattus norvegicus [17]) was “Non-Toxic”. For the same molecule, the AUC(0-t) at 24 h [18] was 2810 ng·h/mL, the clearance [19] was 30.7 mL/min/kg and the Activity (Staphylococcus aureus [20]) was “inactive”. For the same molecule, the Activity (Staphylococcus aureus [21]) was “Active”, the Survival [22] was 2.7% and the AUC(0-inf) [23] was 1090 µg·h/mL.
